The list is not random: actives were taken first. Their share in the collection is about 2.3%.
OXTR potentiator = human OXTR potentiation | P30559 | CHO-OTR cells, Fluo-8 calcium fluorescence, potentiator mode; 0% = oxytocin EC15, 100% = EC100 | activation, % at 3 µM | 320,000 tested, 0.061% active;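 active = activation above that plate's cutoff, the mean activation of tested compounds plus 3 SD, cut at about 6.6% in these data, passing the limit was not always enough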;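 note: 100% uses oxytocin at 75 nM as the full agonist control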
Target sequence (P30559 whole entry, looked up): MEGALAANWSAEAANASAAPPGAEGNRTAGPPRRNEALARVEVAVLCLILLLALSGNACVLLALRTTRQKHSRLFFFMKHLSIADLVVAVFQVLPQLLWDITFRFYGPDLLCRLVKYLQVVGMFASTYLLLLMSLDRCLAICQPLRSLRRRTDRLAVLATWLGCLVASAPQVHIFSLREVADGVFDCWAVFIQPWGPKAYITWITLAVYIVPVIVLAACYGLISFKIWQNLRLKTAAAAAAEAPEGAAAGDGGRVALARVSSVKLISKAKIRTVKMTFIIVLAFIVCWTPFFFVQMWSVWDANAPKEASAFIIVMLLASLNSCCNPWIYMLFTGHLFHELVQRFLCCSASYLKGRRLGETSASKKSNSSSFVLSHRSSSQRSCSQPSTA
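Material: CHO-OTR cells, human receptor; compound dosing: single dose, 3.0 µM nominal final compound concentration; schedule: 6 min compound pre-incubation at room temperature, 100 s kinetic read; measured by: kinetic Fluo-8 calcium fluorescence; read-out basis: % activation vs EC15 and EC100 oxytocin; controls: EC15 oxytocin alone as 0%, 75 nM oxytocin as 100%; replicates: singlicate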
TAAR1 agonist = agonists of human TAAR1; Q96RJ0; CHO RD-HGA16 TAAR1, Fluo-8 calcium fluorescence; vehicle wells 0%, saturating PEA agonist 100%; activation, % at 3 µM; 360,000 tested, 0.99% active;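 active = activation above the mean activation of all test compounds in the run plus 3 SD, cut at about 38% in these data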
Target sequence (Q96RJ0 whole entry, looked up): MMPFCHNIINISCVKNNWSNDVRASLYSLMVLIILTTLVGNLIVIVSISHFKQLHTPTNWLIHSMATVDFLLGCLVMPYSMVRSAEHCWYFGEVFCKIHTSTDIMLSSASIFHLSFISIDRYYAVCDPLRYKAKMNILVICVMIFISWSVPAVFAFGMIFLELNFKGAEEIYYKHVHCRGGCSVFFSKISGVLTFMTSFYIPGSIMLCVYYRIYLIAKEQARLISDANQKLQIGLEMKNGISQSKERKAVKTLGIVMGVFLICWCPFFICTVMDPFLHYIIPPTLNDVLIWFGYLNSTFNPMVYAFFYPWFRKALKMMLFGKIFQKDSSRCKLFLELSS
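System: CHO-derived RD-HGA16 cells with stable Gα16 and human TAAR1. Times: 17-24 h plating, Fluo-8 75 min 37 °C, 30 min RT. Measured by: calcium-sensitive Fluo-8 signal, excitation 470-495, emission 515-575 nm. Read-out basis: % activation relative to PEA EC100 response. Control set: DMSO and PEA EC100. Repeats: no replicates (n 1).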
V1aR counter = V1a receptor agonism, counter-screen for OXTR agonists; CHO-V1R cells, Fluo-8 calcium fluorescence, agonist mode; 0% DMSO, 100% 3 nM vasopressin; activation, % at 3 µM; AID 2797; 320,000 tested, 0.25% active;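 active = activation above the mean activation of all tested compounds plus 3 SD, per screening run, cut at about 20% in these data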;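 note: signal is peak over basal fluorescence ratio across a 100 second FLIPR read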
OXTR ag = human OXTR agonism. AID 2435. P30559. 320,000 tested, 0.32% active. activation, % at 3 µM. CHO-OTR cells, Fluo-8 calcium fluorescence; normalized: DMSO 0%, oxytocin 100%;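 active = activation above the mean of all tested compounds plus 3 SD, cutoff set per screening run, cut at about 20% in these data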;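 note: peak over basal fluorescence ratio from a 100 s FLIPR kinetic read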
TAAR1 antag = human TAAR1 antagonism; 360,000 tested, 1.5% active; Q96RJ0; CHO RD-HGA16 TAAR1, Fluo-8 calcium fluorescence, antagonist; inhibition, % at 3 µM;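 active = inhibition above a per-plate cutoff, the mean inhibition of test compounds on that plate plus 3 SD, cut at about 49% in these data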;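 note: 0% = DMSO plus EC80 beta-PEA response and 100% = DMSO alone without agonist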
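Test system – hTAAR1-expressing CHO RD-HGA16 cells, Gα16-coupled · Reagent – β-PEA at EC80 concentration, post-compound challenge · Compound dosing – 3 µM, single point · Timing – 140 s kinetic read after compound, 140 s after agonist · Detection – Fluo-8 intracellular calcium dye fluorescence, real-time kinetic reads · Control set – DMSO and EC80 PEA controls · Repeats – n of 1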
TAAR1 nonsel count = nonselective antagonist in TAAR1 antagonist counter-screen | shares compounds with TAAR1 antag | 2,400 tested, 77% active | inhibition, % at 3 µM | counterscreen cell line, calcium fluorescence, antagonist mode | AID 651780; in the data active = inhibition above about 22%;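 note: CHO-Ga16 host cells stimulated with ATP at an EC80 level; 0% = agonist EC80 plus vehicle and 100% = vehicle without agonist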
TAAR1 ant conf = human TAAR1 antagonism, confirmed | 2,400 tested, 40% active | inhibition, % at 3 µM | TAAR1-expressing cells, fluorescence antagonist read-out | shares compounds with TAAR1 antag; in the data active = inhibition above about 49%;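 note: CHO-Ga16 host cells challenged with agonist PEA near its EC80; 0% = agonist at EC80 plus vehicle and 100% = vehicle with no agonist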
Ga16 nonsel ag = counter-screen for TAAR1 antagonists: nonselective Ga16 agonists; 2,400 tested, 18% active; Ga16-expressing cells, calcium fluorescence, agonist counterscreen; shares compounds with TAAR1 antag; activation, % at 3 µM; in the data active = activation above about 12%;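 note: 0% = vehicle wells and 100% = saturating stimulus response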
TAAR1 ag count = TAAR1 agonism, antagonist counter-screen | 2,400 tested, 2% active | shares compounds with TAAR1 antag | activation, % at 3 µM | hTAAR1 cell line, fluorescence activation, agonist mode; in the data active = activation above about 37%;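 note: CHO cells stably expressing TAAR1 with calcium dye readout; 0% = DMSO vehicle and 100% = full agonist response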
Numbers without * were called inactive; / = no result given.

SMILES	OXTR potentiator	TAAR1 agonist	V1aR counter	OXTR ag	TAAR1 antag	TAAR1 nonsel count	TAAR1 ant conf	Ga16 nonsel ag	TAAR1 ag count
O=C(COC(=O)COc1ccccc1)Nc1cccc([N+](=O)[O-])c1	-11	2	0	2	-14	/	/	/	/
O=C(NCC(c1ccco1)N1CCOCC1)c1ccccc1 (centres undefined)	-5	1	2	0	-35	/	/	/	/
COc1ccc2nc(-c3ccc(CN4CCC(c5nc6ccccc6[nH]5)CC4)cc3)c(-c3ccccc3)nc2c1	/	17	/	/	76*	34*	40	11	20
CCC(C)Sc1cccc(-c2nc3ccccn3c2NCc2ccccc2)c1 (centres undefined)	-8	13	-1	-1	84*	42*	70*	11	14
O=C(NN=C1CCCC1)c1sc2ccccc2c1Cl	-9	0	0	-1	1	/	/	/	/
NC(=O)c1nsc(C(=O)N(c2ccccc2)C(C(=O)NCc2ccc(F)cc2)c2ccc(O)cc2)c1N (centres undefined)	-10	30	6	4	74*	38*	64*	14*	19
COc1ccc(-c2nn(-c3ccccc3)cc2C(=O)Nc2nccs2)cc1	-13	12	0	-1	48	/	/	/	/
COC(=O)c1ccc2c(=O)n(CCCCCC(=O)N3CCN(c4ccccc4)CC3)c(=O)[nH]c2c1	-19	24	6	5	74*	58*	72*	14*	22
Cc1ccc2nc(-c3ccc(-c4cccc(Cl)c4)cc3)c(NCc3ccccc3)n2c1	-2	7	-1	-2	64*	32*	28	0	1
CC(C)(C)OC(=O)NCCCC[C@H](NC(=O)c1nc[nH]c1C(=O)NCC(=O)OCc1ccccc1)C(=O)OC(C)(C)C	-3	8	1	-2	55*	23*	29	1	-1
Cc1ccccc1NC(=O)N(C)[C@H]1C[C@H]2c3[nH]c4c(-c5ccccc5)cccc4c3CCN2C(=O)[C@H]1[C@H](C)O	/	16	/	/	57*	29*	35	6	4
O=C(O)CC(NC(=O)Cc1ccccc1)c1cc([N+](=O)[O-])ccc1Cl (centres undefined)	-2	3	4	0	0	/	/	/	/
CCCCCn1c(C)c(CC(=O)Nc2ccc(Oc3cccnc3)c(C)c2)c2ccccc21	/	-2	/	/	9	/	/	/	/
CCOC(=O)c1c(C)[nH]c(C(=O)OCC(=O)Nc2sccc2C(N)=O)c1C	-20	19	8	6	72*	39*	53*	17*	17
O=C(NC1CC1)C1=C[C@@H](C2CC2)C[C@@H](OCc2ccc(CO)cc2)O1	-8	5	-1	0	16	/	/	/	/
N#Cc1ccc(NC(=O)CN2C(=O)NC3(CCCC3)C2=O)cc1	1	5	0	2	-12	/	/	/	/
O=S1c2ccccc2Nc2ccccc21	0	4	2	0	-5	/	/	/	/
CCOC(=O)c1c(C)[nH]c(C(=O)COC(=O)c2[nH]c(C)c(C(C)=O)c2C)c1C	-7	29	9	11	77*	63*	66*	15*	14
CCN1C(=O)c2cccc3c(S(=O)(=O)N(C(=O)c4ccncc4)c4ccc(OC)cc4)ccc1c23	-10	13	3	4	66*	31*	43	6	4
O=C(N/N=C/c1ccccn1)c1[nH]c2ccc([N+](=O)[O-])cc2c1-c1ccccc1	-14	9	1	2	50*	18	51*	12*	22
CCOc1ccc2oc(C(=O)Nc3ccc4c(c3)OCO4)c(C)c2c1	-5	1	-1	-1	-1	/	/	/	/
C=CCn1c(CCCNC(=O)C(C)(C)C)nc2ccccc21	-3	2	1	0	-8	/	/	/	/
COc1ccnc(Oc2ccc(F)cc2)c1C(=O)N/C=N/OCc1ccc(F)cc1Cl	-13	31	4	4	76*	41*	61*	14*	16
COc1cc(NC(=O)c2cccc3c(-c4cccnc4)coc23)cc(OC)c1OC	/	20	/	/	76*	29*	59*	16*	15
O=C1N[C@@H](Cc2ccccc2)COC(=O)[C@H](Cc2ccc(F)cc2)CC/C=C/C[C@H]1CC(=O)N(CCO)Cc1ccccc1	-10	27	0	-1	66*	17	26	5	4
SMILES	OXTR potentiator	TAAR1 agonist	V1aR counter	OXTR ag	TAAR1 antag	TAAR1 nonsel count	TAAR1 ant conf	Ga16 nonsel ag	TAAR1 ag count
CC(=O)CCc1ccc(OCCCOc2cccc3cccnc23)cc1	-16	15	9	7	68*	32*	46	11	18
COC(=O)c1ccc(COc2ccc(/C=C(\C#N)c3nc4ccccc4[nH]3)cc2OC)o1	-7	14	-1	0	61*	32*	45	7	7
CN(C)S(=O)(=O)c1cccc(-c2nn(-c3ccccc3)cc2/C=C2\SC(=S)NC2=O)c1	-12	3	6	9	68*	59*	56*	8	0
O=C(Nc1cc(Cl)ccc1Cl)c1ccc(OC(=O)c2ccco2)cc1	-1	11	1	-1	85*	25*	37	3	4
CC(C)CN1C(=O)C(=O)N(CC(=O)NCCCc2ccccc2)C1=O	/	0	/	/	-8	/	/	/	/
CCOC(=O)C1=CCN(S(=O)(=O)c2ccc(Br)cc2)C1c1ccc(F)cc1 (centres undefined)	/	5	/	/	15	/	/	/	/
COc1cc(C(C)=O)ccc1OCC(O)CN1CCN(S(=O)(=O)c2ccccc2)CC1 (centres undefined)	-13	15	0	0	3	/	/	/	/
COc1ccccc1CNC(=O)COC(=O)CSc1ccc(F)cc1	-2	-1	1	-1	9	/	/	/	/
CC(C)C(=O)NC(=S)Nc1ccc(S(=O)(=O)N(C)Cc2ccccc2)cc1	-19	6	1	-2	69*	34*	50*	7	-2
c1ccc2oc(-c3ccc(Nc4nc(N5CCOCC5)nc(N5CCOCC5)n4)cc3)nc2c1	/	-1	/	/	-22	/	/	/	/
O=C(Nc1cccc(-c2csc(Nc3ccc(Cl)cc3)n2)c1)c1ccccc1	-20	4	1	-1	41	/	/	/	/
CCC(NC(=O)C1CCCC1)c1ccccc1 (centres undefined)	-1	0	-1	0	3	/	/	/	/
O=C(CSc1ccc([N+](=O)[O-])cc1)NCC1CCCCC1	-7	16	1	-2	105*	9	11	2	2
